Measured values as given in ChEMBL document CHEMBL4043132, “3-O-Substituted-3',4',5'-trimethoxyflavonols: Synthesis and cell-based evaluation as anti-prostate cancer agents” (Bioorg Med Chem, 2017).

How the values were obtained:
PC-3 [1] = experiment: Antiproliferative activity against human PC3 cells after 3 days by WST-1 assay; type: functional, cell-based; details: PC-3, 72 h
Method in brief: (§1)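 Cells from ATCC; PC-3 and LNCaP grown in RPMI-1640 and DU145 in EMEM, each with 10% FBS and 1% penicillin/streptomycin, 37 °C, 5% CO2. Seeded 3,200 cells/well and exposed for 3 days to at least five doses, with DMSO as vehicle control. WST-1 reagent added for 3 h at 37 °C, absorbance read at 430 nm. IC50 taken from a linear inhibition plot; mean ± SD of three independent experiments.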

DU-145 = experiment: Antiproliferative activity against human DU145 cells after 3 days by WST-1 assay; type: functional, cell-based; details: DU-145, 72 h; method in brief: as §1
LNCaP = experiment: Antiproliferative activity against human LNCAP cells after 3 days by WST-1 assay; type: functional, cell-based; details: 72 h; method in brief: as §1
PWR-1E = experiment: Antiproliferative activity against human PWR-1E cells after 3 days by WST-1 assay; type: cell-based; details: 72 h
Method in brief: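 PWR-1E benign prostate epithelial cells grown in keratinocyte serum-free medium with bovine pituitary extract and recombinant human EGF. Seeded 3,200 cells/well and treated for 3 days at 37 °C, with DMSO as vehicle control. WST-1 reagent added for 3 h, absorbance read at 430 nm. IC50 from a linear inhibition plot over at least five doses; mean ± SD, n = 3.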

PC-3 [2] = experiment: Cell cycle arrest in human PC3 cells assessed as accumulation at G0/G1 phase at 10 uM after 16 hrs by propidium iodide staining-based flow cytometry (reference value: 34.1%); type: functional
PC-3 [3] = experiment: Cell cycle arrest in human PC3 cells assessed as accumulation at G0/G1 phase at 20 uM after 16 hrs by propidium iodide staining-based flow cytometry (reference value: 34.1%); type: functional
PC-3 [4] = experiment: Cell cycle arrest in human PC3 cells assessed as accumulation at G0/G1 phase at 10 uM after 24 hrs by propidium iodide staining-based flow cytometry (reference value: 37.5%); type: functional
PC-3 [5] = experiment: Cell cycle arrest in human PC3 cells assessed as accumulation at G0/G1 phase at 20 uM after 24 hrs by propidium iodide staining-based flow cytometry (reference value: 37.5%); type: functional
PC-3 [6] = experiment: Cell cycle arrest in human PC3 cells assessed as accumulation at S phase at 10 uM after 16 hrs by propidium iodide staining-based flow cytometry (reference value: 9.9%); type: functional
PC-3 [7] = experiment: Cell cycle arrest in human PC3 cells assessed as accumulation at S phase at 20 uM after 16 hrs by propidium iodide staining-based flow cytometry (reference value: 9.9%); type: functional
PC-3 [8] = experiment: Cell cycle arrest in human PC3 cells assessed as accumulation at S phase at 10 uM after 24 hrs by propidium iodide staining-based flow cytometry (reference value: 8.0%); type: functional
PC-3 [9] = experiment: Cell cycle arrest in human PC3 cells assessed as accumulation at S phase at 20 uM after 24 hrs by propidium iodide staining-based flow cytometry (reference value: 8.0%); type: functional
PC-3 [10] = experiment: Cell cycle arrest in human PC3 cells assessed as accumulation at G2/M phase at 10 uM after 16 hrs by propidium iodide staining-based flow cytometry (reference value: 32.3%); type: functional
PC-3 [11] = experiment: Cell cycle arrest in human PC3 cells assessed as accumulation at G2/M phase at 20 uM after 16 hrs by propidium iodide staining-based flow cytometry (reference value: 32.3%); type: functional
PC-3 [12] = experiment: Cell cycle arrest in human PC3 cells assessed as accumulation at G2/M phase at 10 uM after 24 hrs by propidium iodide staining-based flow cytometry (reference value: 27.8%); type: functional
PC-3 [13] = experiment: Cell cycle arrest in human PC3 cells assessed as accumulation at G2/M phase at 20 uM after 24 hrs by propidium iodide staining-based flow cytometry (reference value: 27.8%); type: functional
PC-3 [14] = experiment: Induction of apoptosis in human PC3 cells assessed as viable cells at 1 uM after 16 hrs by F2N12S and CYTOX AADvanced double staining-based flow cytometric analysis (reference value: 95%); type: functional; details: PC-3, 16 h, read-out: Activity
PC-3 [15] = experiment: Induction of apoptosis in human PC3 cells assessed as apoptotic cells at 1 uM after 16 hrs by F2N12S and CYTOX AADvanced double staining-based flow cytometric analysis (reference value: 2 to 3%); type: functional
PC-3 [16] = experiment: Induction of apoptosis in human PC3 cells assessed as necrotic cells at 1 uM after 16 hrs by F2N12S and CYTOX AADvanced double staining-based flow cytometric analysis (reference value: 2 to 3%); type: functional
PC-3 [17] = experiment: Induction of apoptosis in human PC3 cells assessed as viable cells at 5 uM after 16 hrs by F2N12S and CYTOX AADvanced double staining-based flow cytometric analysis (reference value: 95%); type: functional; details: PC-3, 16 h, read-out: Activity
PC-3 [18] = experiment: Induction of apoptosis in human PC3 cells assessed as apoptotic cells at 5 uM after 16 hrs by F2N12S and CYTOX AADvanced double staining-based flow cytometric analysis (reference value: 2 to 3%); type: functional
PC-3 [19] = experiment: Induction of apoptosis in human PC3 cells assessed as necrotic cells at 5 uM after 16 hrs by F2N12S and CYTOX AADvanced double staining-based flow cytometric analysis (reference value: 2 to 3%); type: functional
PC-3 [20] = experiment: Induction of apoptosis in human PC3 cells assessed as viable cells at 10 uM after 16 hrs by F2N12S and CYTOX AADvanced double staining-based flow cytometric analysis (reference value: 95%); type: functional; details: PC-3, 16 h, read-out: Activity
PC-3 [21] = experiment: Induction of apoptosis in human PC3 cells assessed as apoptotic cells at 10 uM after 16 hrs by F2N12S and CYTOX AADvanced double staining-based flow cytometric analysis (reference value: 2 to 3%); type: functional
PC-3 [22] = experiment: Induction of apoptosis in human PC3 cells assessed as necrotic cells at 10 uM after 16 hrs by F2N12S and CYTOX AADvanced double staining-based flow cytometric analysis (reference value: 2 to 3%); type: functional
PC-3 [23] = experiment: Induction of apoptosis in human PC3 cells assessed as viable cells at 20 uM after 16 hrs by F2N12S and CYTOX AADvanced double staining-based flow cytometric analysis (reference value: 95%); type: functional; details: PC-3, 16 h, read-out: Activity
PC-3 [24] = experiment: Induction of apoptosis in human PC3 cells assessed as apoptotic cells at 20 uM after 16 hrs by F2N12S and CYTOX AADvanced double staining-based flow cytometric analysis (reference value: 2 to 3%); type: functional
PC-3 [25] = experiment: Induction of apoptosis in human PC3 cells assessed as necrotic cells at 20 uM after 16 hrs by F2N12S and CYTOX AADvanced double staining-based flow cytometric analysis (reference value: 2 to 3%); type: functional
PC-3 [26] = experiment: Induction of apoptosis in human PC3 cells assessed as viable cells at 30 uM after 16 hrs by F2N12S and CYTOX AADvanced double staining-based flow cytometric analysis (reference value: 95%); type: functional; details: PC-3, 16 h, read-out: Activity
PC-3 [27] = experiment: Induction of apoptosis in human PC3 cells assessed as apoptotic cells at 30 uM after 16 hrs by F2N12S and CYTOX AADvanced double staining-based flow cytometric analysis (reference value: 2 to 3%); type: functional
PC-3 [28] = experiment: Induction of apoptosis in human PC3 cells assessed as necrotic cells at 30 uM after 16 hrs by F2N12S and CYTOX AADvanced double staining-based flow cytometric analysis (reference value: 2 to 3%); type: functional
PC-3 [29] = experiment: Induction of apoptosis in human PC3 cells assessed as viable cells at 50 uM after 16 hrs by F2N12S and CYTOX AADvanced double staining-based flow cytometric analysis (reference value: 95%); type: functional; details: PC-3, 16 h, read-out: Activity
PC-3 [30] = experiment: Induction of apoptosis in human PC3 cells assessed as apoptotic cells at 50 uM after 16 hrs by F2N12S and CYTOX AADvanced double staining-based flow cytometric analysis (reference value: 2 to 3%); type: functional
PC-3 [31] = experiment: Induction of apoptosis in human PC3 cells assessed as necrotic cells at 50 uM after 16 hrs by F2N12S and CYTOX AADvanced double staining-based flow cytometric analysis (reference value: 2 to 3%); type: functional
PC-3 [32] = experiment: Induction of apoptosis in human PC3 cells assessed as viable cells at 100 uM after 16 hrs by F2N12S and CYTOX AADvanced double staining-based flow cytometric analysis (reference value: 95%); type: functional; details: PC-3, 16 h, read-out: Activity
PC-3 [33] = experiment: Induction of apoptosis in human PC3 cells assessed as apoptotic cells at 100 uM after 16 hrs by F2N12S and CYTOX AADvanced double staining-based flow cytometric analysis (reference value: 2 to 3%); type: functional
PC-3 [34] = experiment: Induction of apoptosis in human PC3 cells assessed as necrotic cells at 100 uM after 16 hrs by F2N12S and CYTOX AADvanced double staining-based flow cytometric analysis (reference value: 2 to 3%); type: functional
PC-3 [35] = experiment: Induction of apoptosis in human PC3 cells assessed as apoptotic cells after 16 hrs by F2N12S and CYTOX AADvanced double staining-based flow cytometric analysis; type: functional, cell-based
[36] = Cmax in C57BL/6J mouse prostate at 240 mg/kg, po administered as single dose measured after 6 hrs post administration; type: ADME, organism-based, Prostate gland; set-up: dose 240 mg/kg, route oral

Row | IC50 (PC-3 [1]) [µM] | IC50 (DU-145) [µM] | IC50 (LNCaP) [µM] | Compound | IC50 (PWR-1E) [µM] | Activity (PC-3 [2]) [%] | Activity (PC-3 [3]) [%] | Activity (PC-3 [4]) [%] | Activity (PC-3 [5]) [%] | Activity (PC-3 [6]) [%] | Activity (PC-3 [7]) [%] | Activity (PC-3 [8]) [%] | Activity (PC-3 [9]) [%] | Activity (PC-3 [10]) [%] | Activity (PC-3 [11]) [%] | Activity (PC-3 [12]) [%] | Activity (PC-3 [13]) [%] | viability at 1 µM (PC-3 [14]) [%] | Activity (PC-3 [15]) [%] | Activity (PC-3 [16]) [%] | viability at 5 µM (PC-3 [17]) [%] | also measured
1 | 32.1 | 27.2 | 14.7 | COc1cc(-c2oc3ccccc3c(=O)c2O)cc(OC)c1OC | > 50 | 31.2 | 33.3 | 34.6 | 33.8 | 12.3 | 11.7 | 6 | 6 | 33 | 26.6 | 33.3 | 31.2 | 90 | 6 | 2 | 81 | Activity (PC-3 [18]): 11%; Activity (PC-3 [19]): 2%; viability at 10 µM (PC-3 [20]): 66%; Activity (PC-3 [21]): 39%; Activity (PC-3 [22]): 2%; viability at 20 µM (PC-3 [23]): 47%; Activity (PC-3 [24]): 50%; Activity (PC-3 [25]): 3%; viability at 30 µM (PC-3 [26]): 43%; Activity (PC-3 [27]): 54%; Activity (PC-3 [28]): 2%; viability at 50 µM (PC-3 [29]): 45%; Activity (PC-3 [30]): 61%; Activity (PC-3 [31]): 2%; viability at 100 µM (PC-3 [32]): 24%; Activity (PC-3 [33]): 73%; Activity (PC-3 [34]): 3%; Activity (PC-3 [35]): Dose-dependent effect; Cmax [36]: 18.4 nM
2 | 5.8 | 12.3 | 5.1 | CCCCCN(CCCCC)CCCOc1c(-c2cc(OC)c(OC)c(OC)c2)oc2ccccc2c1=O | 14.8 | 51.3 | 40.8 | 52.6 | 59.8 | 4.5 | 6.5 | 3.7 | 1.9 | 28.6 | 34.8 | 25.4 | 26.4 | 87 | 10 | 2 | 46 | Activity (PC-3 [18]): 51%; Activity (PC-3 [19]): 3%; viability at 10 µM (PC-3 [20]): 3%; Activity (PC-3 [21]): 93%; Activity (PC-3 [22]): 4%; viability at 20 µM (PC-3 [23]): 0%; Activity (PC-3 [24]): 94%; Activity (PC-3 [25]): 6%; viability at 30 µM (PC-3 [26]): 0%; Activity (PC-3 [27]): 92%; Activity (PC-3 [28]): 8%; viability at 50 µM (PC-3 [29]): 0%; Activity (PC-3 [30]): 65%; Activity (PC-3 [31]): 35%; viability at 100 µM (PC-3 [32]): 0%; Activity (PC-3 [33]): 27%; Activity (PC-3 [34]): 72%; Activity (PC-3 [35]): Dose-dependent effect
